Source: ChEMBL document CHEMBL1782051, “Synthesis and biological evaluation of novel gamma-carboline analogues of Dimebon as potent 5-HT6 receptor antagonists” (Bioorg Med Chem Lett, 2009)

Columns and labels:
[1] = target: 5-hydroxytryptamine receptor 6 (Homo sapiens, UniProt P50406); assay: Antagonist activity at human recombinant 5-HT6 receptor expressed in HEK293 cells assessed as inhibition of serotonin-induced intracellular cAMP accumulation by LANCE technique; assay type: functional, cell-based
Chain of 5-hydroxytryptamine receptor 6 (P50406 whole entry): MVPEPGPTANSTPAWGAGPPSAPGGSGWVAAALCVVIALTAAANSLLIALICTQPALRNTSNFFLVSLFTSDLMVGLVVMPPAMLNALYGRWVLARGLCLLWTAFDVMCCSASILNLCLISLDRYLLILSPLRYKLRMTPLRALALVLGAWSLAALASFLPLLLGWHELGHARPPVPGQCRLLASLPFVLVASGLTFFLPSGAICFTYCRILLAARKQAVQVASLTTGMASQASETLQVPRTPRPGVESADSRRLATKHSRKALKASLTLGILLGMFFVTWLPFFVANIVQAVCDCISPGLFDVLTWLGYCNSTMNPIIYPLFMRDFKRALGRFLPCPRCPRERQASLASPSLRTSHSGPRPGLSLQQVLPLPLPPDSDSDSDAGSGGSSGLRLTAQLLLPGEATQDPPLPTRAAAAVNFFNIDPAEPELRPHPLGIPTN
Method in brief: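 Cells continuously express recombinant human 5-HT6 receptors. Serotonin stimulation raises intracellular cyclic AMP, which was monitored continuously by LANCE technology. Read-out was inhibition of the serotonin-dependent cAMP response.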

Histamine H1 receptor [2] = target: T1, Histamine H1 receptor (Homo sapiens, UniProt P35367); assay: Antagonist activity at human histamine H1 receptor in SK-N-SH cells assessed as inhibition of histamine-induced calcium flow during phase-II compound dosed after histamine addition by Fura-2 based fluorometric assay; assay type: functional
T1 sequence (P35367 whole entry): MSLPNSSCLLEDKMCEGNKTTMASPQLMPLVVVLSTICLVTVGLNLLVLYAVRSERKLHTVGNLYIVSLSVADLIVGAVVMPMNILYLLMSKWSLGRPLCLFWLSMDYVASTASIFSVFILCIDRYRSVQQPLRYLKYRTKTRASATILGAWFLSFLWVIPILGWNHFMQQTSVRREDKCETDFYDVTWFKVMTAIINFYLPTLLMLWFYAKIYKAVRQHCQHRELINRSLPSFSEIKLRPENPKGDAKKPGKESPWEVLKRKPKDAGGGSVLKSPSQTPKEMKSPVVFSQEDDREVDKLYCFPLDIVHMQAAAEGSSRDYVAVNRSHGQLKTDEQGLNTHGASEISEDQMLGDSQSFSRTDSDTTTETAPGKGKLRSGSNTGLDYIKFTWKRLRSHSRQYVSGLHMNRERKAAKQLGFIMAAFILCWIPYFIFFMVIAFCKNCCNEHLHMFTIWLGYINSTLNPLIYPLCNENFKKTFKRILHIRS

Histamine H1 receptor [3] = target: T1, Histamine H1 receptor; assay: Antagonist activity at human histamine H1 receptor in SK-N-SH cells assessed as inhibition of histamine-induced calcium level increase during phase-1 compound incubated before histamine addition by Fura-2 based fluorometric assay; assay type: functional, cell-based
Method in brief: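 H1 receptor Ca-dependent signalling was measured in SK-N-SH cells as blockade of histamine-induced calcium flow in phase-I. IC50 values were reported.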

Acetylcholinesterase = Acetylcholinesterase (Homo sapiens, UniProt P22303); assay: Inhibition of AChE
Chain of Acetylcholinesterase (P22303 whole entry): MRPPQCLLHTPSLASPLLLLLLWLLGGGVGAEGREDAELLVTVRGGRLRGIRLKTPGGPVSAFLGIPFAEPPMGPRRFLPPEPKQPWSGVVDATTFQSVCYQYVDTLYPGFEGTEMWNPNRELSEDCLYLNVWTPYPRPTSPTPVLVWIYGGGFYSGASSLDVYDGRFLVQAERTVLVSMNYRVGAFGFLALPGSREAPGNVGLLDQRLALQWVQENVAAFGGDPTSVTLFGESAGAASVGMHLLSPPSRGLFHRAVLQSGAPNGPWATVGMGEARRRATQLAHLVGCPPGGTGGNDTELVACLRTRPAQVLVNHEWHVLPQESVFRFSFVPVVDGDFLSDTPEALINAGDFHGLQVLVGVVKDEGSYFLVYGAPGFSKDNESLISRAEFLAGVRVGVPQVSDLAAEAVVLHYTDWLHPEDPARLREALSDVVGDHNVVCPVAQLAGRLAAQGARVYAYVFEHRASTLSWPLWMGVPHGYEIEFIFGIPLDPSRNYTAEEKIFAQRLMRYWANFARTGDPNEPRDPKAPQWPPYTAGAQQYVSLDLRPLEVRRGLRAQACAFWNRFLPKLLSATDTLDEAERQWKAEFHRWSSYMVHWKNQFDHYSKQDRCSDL

[4] = target: Glutamate NMDA receptor (Rattus norvegicus) (UniProt P35439+Q00959+Q00960+Q00961+Q62645+Q8VHN2+Q9R1M7); assay: Inhibition of NMDA receptor in rat brain cortical neurons assessed as blocking of NMDA-induced currents; assay type: tissue-based
Cholinesterase = Cholinesterase (Homo sapiens, UniProt P06276); assay: Inhibition of BuChE
Chain of Cholinesterase (P06276 whole entry): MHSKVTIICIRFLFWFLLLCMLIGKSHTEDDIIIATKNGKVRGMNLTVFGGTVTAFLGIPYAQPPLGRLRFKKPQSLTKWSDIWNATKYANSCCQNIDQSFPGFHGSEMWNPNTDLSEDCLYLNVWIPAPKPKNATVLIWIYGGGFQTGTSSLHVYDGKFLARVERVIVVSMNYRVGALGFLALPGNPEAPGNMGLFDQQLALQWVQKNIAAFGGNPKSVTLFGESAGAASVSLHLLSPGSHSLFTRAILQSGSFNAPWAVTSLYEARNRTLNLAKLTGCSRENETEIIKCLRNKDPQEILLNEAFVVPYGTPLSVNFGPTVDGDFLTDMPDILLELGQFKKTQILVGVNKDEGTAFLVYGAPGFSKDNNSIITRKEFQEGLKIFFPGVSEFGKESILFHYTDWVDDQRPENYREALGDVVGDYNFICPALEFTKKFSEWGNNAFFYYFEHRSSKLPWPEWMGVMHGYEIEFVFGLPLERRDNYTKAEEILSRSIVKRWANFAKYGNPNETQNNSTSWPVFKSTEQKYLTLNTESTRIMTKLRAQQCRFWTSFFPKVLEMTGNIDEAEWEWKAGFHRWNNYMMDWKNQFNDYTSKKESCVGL

[5] = Inhibition of L-type calcium channel
[6] = Neuroprotective activity in cerebellum cell culture assessed as protection against beta-amyloid fragment Abeta (25-35)-induced neurotoxicity; assay type: functional, tissue-based

| IC50 ([1]; read-out: IC50) | IC50 (Histamine H1 receptor [2]) | IC50 (Histamine H1 receptor [3]) | Compound | further results |
| --- | --- | --- | --- | --- |
| 5.99 µM | 0.41 µM | 0.1 µM | CN1CCc2c(c3ccccc3n2CCc2cccnc2)C1 | – |
| > 10 µM | 0.93 µM | 0.65 µM | CN1CCc2c(c3cc(F)ccc3n2CCc2cccnc2)C1 | – |
| 6.4 µM | – | 0.22 µM | CN1CCc2c(c3cc(C(F)(F)F)ccc3n2CCc2ccncc2)C1 | – |
| – | – | 2.79 µM | Cc1ccc2c(c1)c1c(n2CCc2cccnc2)CCN(C2CCN(C)CC2)C1 | IC50 ([1]; hek293): Not Active |
| 0.37 µM | 3.98 µM | 0.16 µM | Cc1ccc2c(c1)c1c(n2CCc2ccncc2)CCN(C)C1 | – |
| 0.44 µM | 3.16 µM | 0.5 µM | Cc1ccc2c(c1)c1c(n2CCc2cccnc2)CCN(C)C1 | – |
| 10.7 µM | 0.73 µM | 0.11 µM | Cc1ccc(CCn2c3c(c4cc(F)ccc42)CN(C)CC3)cn1 | – |
| 8.36 µM | – | 4.67 µM | COc1ccc2c(c1)c1c(n2CCc2ccccn2)CCN(C)C1 | – |
| 1.59 µM | 1.59 µM | 0.56 µM | CN1CCc2c(c3cc(C(F)(F)F)ccc3n2CCc2ccccn2)C1 | – |
| 7.47 µM | – | 1.29 µM | CN1CCc2c(c3cc(C#N)ccc3n2CCc2ccccn2)C1 | – |
| – | – | 7.57 µM | Cc1ccc2c(c1)c1c(n2CCc2ccncc2)CCN(C2CCN(C)CC2)C1 | IC50 ([1]; hek293): Not Active |
| 15.8 µM | 0.93 µM | 1.82 µM | CN1CCc2c(c3ccccc3n2CCc2ccccn2)C1 | – |
| 2.98 µM | 0.61 µM | 0.94 µM | CN1CCc2c(c3cc(F)ccc3n2CCc2ccccn2)C1 | – |
| 8.91 µM | 0.5 µM | 0.12 µM | CN1CCc2c(c3ccccc3n2CCc2ccncc2)C1 | – |
| 43.2 µM | – | 7.16 µM | CN1CCc2c(c3cc(-c4cccnc4)ccc3n2CCc2ccccn2)C1 | – |
| > 10 µM | – | > 10 µM | CN1CCc2c(c3cc(C(=O)O)ccc3n2CCc2ccncc2)C1 | – |
| 5.8 µM | – | > 10 µM | CN1CCc2c(c3cc(C(F)(F)F)ccc3n2CCc2cccnc2)C1 | – |
| 1.04 µM | – | 0.12 µM | CN1CCc2c(c3cc(Br)ccc3n2CCc2ccccn2)C1 | – |
| 3.24 µM | 0.47 µM | 0.12 µM | CN1CCc2c(c3cc(F)ccc3n2CCc2ccncc2)C1 | – |
| – | – | > 10 µM | Cc1ccc2c(c1)c1c(n2CCc2ccccn2)CCN(C2CCN(C)CC2)C1 | IC50 ([1]; hek293): Not Active |
| 4.34 µM | – | 0.39 µM | COc1ccc2c(c1)c1c(n2CCc2ccncc2)CCN(C)C1 | – |
| 0.86 µM | 10 µM | 0.5 µM | Cc1ccc2c(c1)c1c(n2CCc2ccccn2)CCN(C)C1 | – |
| 2.06 µM | 7.94 µM | 0.32 µM | Cc1ccc2c(c1)c1c(n2CCc2cnccn2)CCN(C)C1 | – |

| Compound | IC50 ([1]; read-out: IC50) | IC50 (Histamine H1 receptor [2]) | IC50 (Histamine H1 receptor [3]) | further results |
| --- | --- | --- | --- | --- |
| Cc1ccc2c(c1)c1c(n2CCc2ccc(C)nc2)CCN(C)C1 [LATREPIRDINE] | 0.89 µM | 1.58 µM | 0.16 µM | IC50 (Acetylcholinesterase): 45 µM; ED50 [4]: 42 µM; IC50 (Cholinesterase): 7.9 µM; IC50 [5]: 57 µM; EC50 [6]: 25 µM |
